Calls of active or inactive are those of the source. The rule behind the calls is not given here.
Columns and labels:
[1] = target: NT-3 growth factor receptor (Homo sapiens) (UniProt Q16288); test: Inhibition of NTRK3 (unknown origin) transfected in mouse Ba/F3 cells at 1 uM after 24 hrs; type: cell-based; details: BaF3
[2] = target: T1, Megakaryocyte-associated tyrosine-protein kinase (Homo sapiens) (UniProt P42679); test: Inhibition of MATK1 (unknown origin) transfected in mouse Ba/F3 cells at 1 uM after 24 hrs; type: cell-based; details: BaF3
T1 sequence (whole entry): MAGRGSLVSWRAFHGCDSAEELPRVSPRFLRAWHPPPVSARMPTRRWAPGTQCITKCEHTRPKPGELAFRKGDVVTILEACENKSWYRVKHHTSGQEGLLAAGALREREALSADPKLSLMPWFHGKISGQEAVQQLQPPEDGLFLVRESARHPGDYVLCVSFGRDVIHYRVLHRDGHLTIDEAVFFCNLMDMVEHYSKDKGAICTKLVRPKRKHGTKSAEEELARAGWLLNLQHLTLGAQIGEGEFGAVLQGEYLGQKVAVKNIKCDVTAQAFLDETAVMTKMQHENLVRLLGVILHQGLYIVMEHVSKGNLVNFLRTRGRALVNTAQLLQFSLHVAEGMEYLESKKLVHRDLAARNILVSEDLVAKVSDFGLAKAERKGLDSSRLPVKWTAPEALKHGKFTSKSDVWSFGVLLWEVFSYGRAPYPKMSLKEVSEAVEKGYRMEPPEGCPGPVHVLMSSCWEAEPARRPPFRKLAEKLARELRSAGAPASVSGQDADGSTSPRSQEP

[3] = target: Leukocyte tyrosine kinase receptor (Homo sapiens) (UniProt P29376); test: Inhibition of LTK (unknown origin) transfected in mouse Ba/F3 cells at 1 uM after 24 hrs; type: cell-based; details: BaF3
Method in brief: (§1)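 Kinase specificity panel: each Ba/F3 line transformed with one of 24 tyrosine kinases depends on that kinase to grow. Cells were given compound at 1 or 5 µM for 24 h, with DMSO as comparator. Percentage growth was read by ATP-lite luminescence and reported as mean ± SEM.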

[4] = target: T2, Ephrin type-A receptor 8 (Homo sapiens) (UniProt P29322); test: Inhibition of EPHA8 (unknown origin) transfected in mouse Ba/F3 cells at 1 uM after 24 hrs; type: cell-based; details: BaF3; method in brief: as §1
T2 sequence (whole entry): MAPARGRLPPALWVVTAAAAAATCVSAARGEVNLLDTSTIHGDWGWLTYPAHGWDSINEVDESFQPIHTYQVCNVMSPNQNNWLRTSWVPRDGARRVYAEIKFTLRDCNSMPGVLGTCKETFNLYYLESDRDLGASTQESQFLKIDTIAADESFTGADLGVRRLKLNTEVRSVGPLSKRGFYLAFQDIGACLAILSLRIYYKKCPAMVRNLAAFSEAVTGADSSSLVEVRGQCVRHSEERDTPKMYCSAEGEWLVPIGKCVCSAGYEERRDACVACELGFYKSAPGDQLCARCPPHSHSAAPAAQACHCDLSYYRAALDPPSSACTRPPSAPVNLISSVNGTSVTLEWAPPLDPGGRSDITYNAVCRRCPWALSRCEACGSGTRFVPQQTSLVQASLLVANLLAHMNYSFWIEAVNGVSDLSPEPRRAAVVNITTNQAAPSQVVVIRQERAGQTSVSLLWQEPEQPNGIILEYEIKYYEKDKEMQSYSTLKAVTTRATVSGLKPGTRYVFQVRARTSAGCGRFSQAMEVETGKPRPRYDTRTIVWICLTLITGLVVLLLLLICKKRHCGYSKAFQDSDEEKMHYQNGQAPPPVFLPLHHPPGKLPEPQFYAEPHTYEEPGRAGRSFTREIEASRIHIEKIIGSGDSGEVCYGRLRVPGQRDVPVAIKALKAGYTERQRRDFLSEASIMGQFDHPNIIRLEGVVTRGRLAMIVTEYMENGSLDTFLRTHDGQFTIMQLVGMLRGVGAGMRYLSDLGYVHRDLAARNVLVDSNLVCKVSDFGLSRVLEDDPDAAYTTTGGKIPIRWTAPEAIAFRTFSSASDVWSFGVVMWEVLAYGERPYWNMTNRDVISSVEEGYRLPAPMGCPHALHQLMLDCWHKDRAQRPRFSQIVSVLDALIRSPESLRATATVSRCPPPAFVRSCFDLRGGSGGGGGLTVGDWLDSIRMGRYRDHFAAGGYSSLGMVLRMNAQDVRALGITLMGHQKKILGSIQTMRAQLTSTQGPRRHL

[5] = target: T3, Ephrin type-A receptor 1 (Homo sapiens) (UniProt P21709); test: Inhibition of EPHA1 (unknown origin) transfected in mouse Ba/F3 cells at 1 uM after 24 hrs; type: cell-based; details: BaF3; method in brief: as §1
T3 sequence (whole entry): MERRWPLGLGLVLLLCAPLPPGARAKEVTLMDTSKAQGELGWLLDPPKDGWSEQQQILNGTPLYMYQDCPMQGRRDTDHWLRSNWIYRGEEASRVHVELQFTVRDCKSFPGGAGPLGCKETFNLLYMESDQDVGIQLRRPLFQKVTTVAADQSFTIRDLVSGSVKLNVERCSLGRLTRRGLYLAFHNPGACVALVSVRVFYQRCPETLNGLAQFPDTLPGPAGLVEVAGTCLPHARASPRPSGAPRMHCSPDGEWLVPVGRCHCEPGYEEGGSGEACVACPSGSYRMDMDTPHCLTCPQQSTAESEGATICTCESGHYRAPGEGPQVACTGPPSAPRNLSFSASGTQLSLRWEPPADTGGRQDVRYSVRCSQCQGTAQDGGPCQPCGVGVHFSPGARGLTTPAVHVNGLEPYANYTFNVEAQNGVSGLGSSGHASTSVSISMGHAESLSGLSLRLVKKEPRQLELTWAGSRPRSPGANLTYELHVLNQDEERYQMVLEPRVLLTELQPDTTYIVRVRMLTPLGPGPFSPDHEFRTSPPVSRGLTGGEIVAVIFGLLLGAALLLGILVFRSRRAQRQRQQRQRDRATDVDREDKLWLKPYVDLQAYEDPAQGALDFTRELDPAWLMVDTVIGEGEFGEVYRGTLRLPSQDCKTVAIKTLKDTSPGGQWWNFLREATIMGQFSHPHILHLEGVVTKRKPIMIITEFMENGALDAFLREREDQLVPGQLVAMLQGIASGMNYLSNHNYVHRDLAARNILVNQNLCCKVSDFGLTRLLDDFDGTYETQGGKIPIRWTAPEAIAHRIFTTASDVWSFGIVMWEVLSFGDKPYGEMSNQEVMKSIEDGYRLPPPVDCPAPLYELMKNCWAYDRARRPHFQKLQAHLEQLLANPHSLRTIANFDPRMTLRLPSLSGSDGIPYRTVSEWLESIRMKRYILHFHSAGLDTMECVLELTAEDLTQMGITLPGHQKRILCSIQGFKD

[6] = target: Tyrosine-protein kinase ABL2 (Homo sapiens) (UniProt P42684); test: Inhibition of ABL2 (unknown origin) transfected in mouse Ba/F3 cells at 1 uM after 24 hrs; type: cell-based; details: BaF3; method in brief: as §1
HEL = test: Cytotoxicity against human HEL cells after 72 hrs by plate reader analysis; type: functional, cell-based
EOL1 = test: Cytotoxicity against human EOL-1 cells after 72 hrs by plate reader analysis; type: functional, cell-based; details: EOL1, 72 h
MV4-11 = test: Cytotoxicity against human MV4-11 cells after 72 hrs by plate reader analysis; type: functional, cell-based; details: MV4-11, 72 h

Chain of Leukocyte tyrosine kinase receptor (Homo sapiens) (P29376 whole entry): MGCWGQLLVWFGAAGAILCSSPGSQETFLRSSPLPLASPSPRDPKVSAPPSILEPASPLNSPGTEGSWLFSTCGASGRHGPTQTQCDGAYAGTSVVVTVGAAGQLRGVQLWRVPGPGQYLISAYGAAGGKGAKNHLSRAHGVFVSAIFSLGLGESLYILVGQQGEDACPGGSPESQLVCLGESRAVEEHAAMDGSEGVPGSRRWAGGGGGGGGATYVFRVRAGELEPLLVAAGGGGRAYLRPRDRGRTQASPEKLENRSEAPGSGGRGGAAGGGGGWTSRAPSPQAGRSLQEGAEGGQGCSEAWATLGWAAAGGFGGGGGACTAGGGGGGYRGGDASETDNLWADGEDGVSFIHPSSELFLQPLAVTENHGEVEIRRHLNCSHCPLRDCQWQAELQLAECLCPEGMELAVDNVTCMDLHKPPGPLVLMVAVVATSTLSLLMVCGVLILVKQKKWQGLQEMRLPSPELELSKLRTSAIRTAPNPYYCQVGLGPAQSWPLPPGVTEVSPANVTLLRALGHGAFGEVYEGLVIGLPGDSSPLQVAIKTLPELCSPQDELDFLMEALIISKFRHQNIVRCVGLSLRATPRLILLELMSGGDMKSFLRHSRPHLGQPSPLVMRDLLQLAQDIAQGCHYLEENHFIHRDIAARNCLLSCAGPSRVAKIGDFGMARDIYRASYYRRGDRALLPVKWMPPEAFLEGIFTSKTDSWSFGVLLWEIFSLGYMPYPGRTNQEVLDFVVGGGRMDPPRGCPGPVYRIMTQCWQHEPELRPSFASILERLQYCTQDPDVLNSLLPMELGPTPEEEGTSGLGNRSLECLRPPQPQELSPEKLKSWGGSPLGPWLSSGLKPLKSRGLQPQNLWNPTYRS
Chain of NT-3 growth factor receptor (Homo sapiens) (Q16288 32-839 limits assumed): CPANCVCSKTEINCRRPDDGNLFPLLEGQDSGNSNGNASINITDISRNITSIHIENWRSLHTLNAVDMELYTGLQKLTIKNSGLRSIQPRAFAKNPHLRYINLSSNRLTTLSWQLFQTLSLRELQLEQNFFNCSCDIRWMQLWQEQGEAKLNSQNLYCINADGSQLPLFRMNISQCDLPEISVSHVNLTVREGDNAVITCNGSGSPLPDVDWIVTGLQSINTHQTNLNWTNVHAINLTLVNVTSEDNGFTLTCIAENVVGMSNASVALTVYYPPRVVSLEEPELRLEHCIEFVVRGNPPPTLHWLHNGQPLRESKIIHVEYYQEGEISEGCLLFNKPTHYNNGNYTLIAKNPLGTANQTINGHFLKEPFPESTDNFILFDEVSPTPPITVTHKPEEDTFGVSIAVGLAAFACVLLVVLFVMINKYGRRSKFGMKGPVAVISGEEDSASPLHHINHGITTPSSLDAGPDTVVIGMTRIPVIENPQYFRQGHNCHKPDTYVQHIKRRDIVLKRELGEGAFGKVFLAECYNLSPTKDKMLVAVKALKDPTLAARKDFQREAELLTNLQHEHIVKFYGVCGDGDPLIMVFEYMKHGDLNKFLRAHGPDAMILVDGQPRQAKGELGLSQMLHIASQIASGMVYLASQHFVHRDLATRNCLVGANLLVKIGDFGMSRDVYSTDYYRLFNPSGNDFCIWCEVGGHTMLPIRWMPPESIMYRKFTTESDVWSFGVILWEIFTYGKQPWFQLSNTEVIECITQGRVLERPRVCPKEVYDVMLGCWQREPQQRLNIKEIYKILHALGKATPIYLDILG
Chain of Tyrosine-protein kinase ABL2 (Homo sapiens) (P42684 whole entry): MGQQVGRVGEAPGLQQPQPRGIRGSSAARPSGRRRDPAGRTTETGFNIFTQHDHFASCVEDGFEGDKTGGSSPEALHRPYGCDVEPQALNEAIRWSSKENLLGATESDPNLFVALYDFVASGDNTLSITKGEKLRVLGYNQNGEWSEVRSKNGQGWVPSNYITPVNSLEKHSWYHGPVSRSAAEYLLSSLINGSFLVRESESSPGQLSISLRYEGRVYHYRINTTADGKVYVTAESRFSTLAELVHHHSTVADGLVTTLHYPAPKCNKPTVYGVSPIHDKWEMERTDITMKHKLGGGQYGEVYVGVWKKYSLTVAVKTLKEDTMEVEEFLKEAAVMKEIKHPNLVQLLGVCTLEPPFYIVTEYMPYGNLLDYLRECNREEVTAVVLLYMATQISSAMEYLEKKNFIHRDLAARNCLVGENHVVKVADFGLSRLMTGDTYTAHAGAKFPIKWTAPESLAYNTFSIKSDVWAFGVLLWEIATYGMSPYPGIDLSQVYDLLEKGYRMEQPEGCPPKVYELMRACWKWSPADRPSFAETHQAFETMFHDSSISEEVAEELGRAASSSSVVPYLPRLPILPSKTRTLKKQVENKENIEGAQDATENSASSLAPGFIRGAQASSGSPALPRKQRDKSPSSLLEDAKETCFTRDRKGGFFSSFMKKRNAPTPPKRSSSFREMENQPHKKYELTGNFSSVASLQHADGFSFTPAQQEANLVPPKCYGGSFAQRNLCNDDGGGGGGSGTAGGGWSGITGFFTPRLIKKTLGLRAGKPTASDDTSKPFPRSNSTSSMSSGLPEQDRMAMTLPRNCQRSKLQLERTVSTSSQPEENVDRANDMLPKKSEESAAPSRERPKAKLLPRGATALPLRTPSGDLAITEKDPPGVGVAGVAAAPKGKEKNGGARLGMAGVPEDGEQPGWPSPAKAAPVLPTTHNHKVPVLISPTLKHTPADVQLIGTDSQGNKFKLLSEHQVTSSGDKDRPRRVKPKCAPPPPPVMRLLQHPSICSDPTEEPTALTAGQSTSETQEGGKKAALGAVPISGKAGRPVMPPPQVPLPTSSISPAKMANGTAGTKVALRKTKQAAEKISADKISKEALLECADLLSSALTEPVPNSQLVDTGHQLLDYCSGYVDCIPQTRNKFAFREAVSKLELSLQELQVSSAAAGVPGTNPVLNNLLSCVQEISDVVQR

| SMILES | inhibition [1] | inhibition [2] | inhibition [3] | inhibition [4] | inhibition [5] | inhibition [6] | EC50 (HEL) [µM] | EC50 (EOL1) [µM] | EC50 (MV4-11) [µM] |
| --- | --- | --- | --- | --- | --- | --- | --- | --- | --- |
| Cc1ccc(-n2cnc3cc(Nc4nnc(C)c5ccccc45)ccc32)cc1 |  |  |  |  |  |  | 14 | 0.889 | 3.41 |
| Fc1ccc(-c2n[nH]cc2-c2ccncc2)cc1Cl |  |  |  |  |  |  | 1000 | 0.382 | 2.75 |
| COc1ccc(C(=O)Nc2cc(-c3ccccc3)[nH]n2)cc1 | inactive | inactive | inactive | inactive | inactive | inactive | 47 | 0.066 | 0.142 |

More lines, main results first:

| inhibition [1] | inhibition [2] | inhibition [3] | inhibition [4] | inhibition [5] | inhibition [6] | SMILES | EC50 (HEL) [µM] | EC50 (EOL1) [µM] | EC50 (MV4-11) [µM] |
| --- | --- | --- | --- | --- | --- | --- | --- | --- | --- |
| inactive | inactive | inactive | inactive | inactive | inactive | Cc1cccc(C(=O)Nc2cc(-c3ccc(F)cc3)n[nH]2)c1 | 62 | 0.202 | 1.78 |
| inactive | inactive | inactive | inactive | inactive | inactive | Cc1ccc(-c2cc(NC(=O)c3ccc(F)cc3)[nH]n2)cc1 | 1000 | 0.502 | 2.82 |

From ChEMBL document CHEMBL2390926, “Identification of novel FLT3 kinase inhibitors” (Eur J Med Chem, 2013)
